As usually defined, the inhibition is the change of the read-out against control, counted positive when it falls.

Structures are written as SMILES. The campaign covered roughly 330,000 compounds. About 2,000 (0.61%) were called active. Only a selection was taken, and actives are over-represented in it overall. A number with no mark means an inactive call.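 The calls were made as follows: active = inhibition above that plate's mean sample inhibition plus 3 SD (cut at about 26% in these data); inactive = the rest.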

This assay is described as follows: ATP-evoked calcium signal inhibitors, parental CHO, primary screen, counter-screen for OX1R antagonist project, cell-based, fluorescence, Fluo-8 calcium dye (AID 463079).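 Also: 0% = ATP-challenged DMSO wells and 100% = DMSO wells without ATP.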 As to conditions: parental CHO-K1, ATP-induced calcium, Fluo-8 fluorescence; at 5.6 µM; active compounds read high. The gist of the method: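 Assay system: parental CHO cells; Read-out basis: percent inhibition of ATP-evoked calcium rise, normalized to controls; Benchmarks: ATP and no-ATP DMSO wells; Compound dosing: single nominal dose of 5.6 µM per compound; Signal: Fluo-8 calcium dye fluorescence; Also added: ATP as calcium-mobilizing challenge; Repeats: singlicate.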
A general note: The purpose of a counterscreen is to sort out artefacts and off-target activity.
Take `CCN(CC)C(=O)c1ccc(NC(=O)c2cc(-n3cnnc3)ccc2Cl)cc1`: the inhibition is -4.65%. As for `CCCCCCCCCCCCn1ccc(=N)cc1`, the figure is 40% (active). With `CC1=C(C(=O)Nc2ccccc2)S(=O)(=O)CCO1`, the inhibition was -5.31%.

Regarding `ClC(Cl)(Cl)c1ccccc1`, the inhibition is 2.74%. As for `c1ccc(CC2CCCCN2)cc1` (stereo not given), the figure is -2.34%; as for `Cc1cccc(OP(=O)(Oc2cccc(C)c2)OC(c2ccccc2)C(F)(F)F)c1` (stereo not given), 43% (active); as for `Nc1ccc([N+](=O)[O-])cc1`, -2.28%. Take `CCOC(=O)c1c(C)c(C(=O)N2CCC3(CC2)OCCO3)c(C)n1CC`: the inhibition was -3.29%. As for `CN1CCC(N(C)Cc2cccnc2)CC1`, the figure is -10.6%. As for `CCN(CC)P(=O)(Oc1cccc(C)c1)N(CC)CC`, the inhibition is -16.2%.

For `O=C1C2(Cl)C3(Cl)C4(Cl)C(Cl)(Cl)C5(Cl)C3(Cl)C1(Cl)C5(Cl)C24Cl` (stereo not given), the inhibition was 48.6% (active).

Regarding `COC(=O)N(c1ccc(OC)cc1)P1(=S)OCCC(C)O1` (stereo not given), the inhibition is -5.5%.

`O=C1NC(=O)C(CCc2ccccn2)(Cc2cccc(Cl)c2Cl)C(=O)N1c1ccc(Br)cc1` (stereo not given): the inhibition is -47.9%. As for `O=C(CSC1c2ccccc2-c2ccccc21)N/N=C/c1ccccc1`, the figure is -10.8%; as for `CN(C)S(=O)(=O)c1cc(C(=O)N2CCC(C(=O)O)(c3ccccc3)CC2)ccc1Cl`, -3.89%.

The record behind these values is PubChem BioAssay AID463079 (The Scripps Research Institute Molecular Screening Center, 2010).
